# Measured values from BindingDB's records for doi:10.1021/jm030311v (Southern Research Institute, 2004).
# Columns and labels:
# [1] = Inhibitory concentration required for 50% inhibition of antagonism towards opioid receptor delta 1 in [35S]GTP-gamma-S, binding assay in guinea pig caudate
# [2] = Apparent antagonist activity determined by measuring the ability to inhibit stimulation of [35S]GTP-gamma-S, binding to opioid receptor delta 1 in guinea pig caudate membranes
# [3] = target: Kappa-type opioid receptor (Cavia porcellus, UniProt P41144); assay: Apparent binding affinity of compound was determined by antagonism towards Opioid receptor kappa 1 in [35S]GTP-gamma-S, binding assay in guinea pig caudate
# [4] = target: T1, Mu-type opioid receptor (Cavia porcellus, UniProt P97266); assay: Apparent binding affinity of compound was determined by antagonism towards Opioid receptor mu 1 in [35S]GTP-gamma-S, binding assay in guinea pig caudate
# [5] = target: T1, Mu-type opioid receptor; assay: Agonistic activity towards Opioid receptor mu 1 was determined in [35S]GTP-gamma-S, binding assay in guinea pig caudate
# Summary of the method: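 Guinea pig caudate membranes (10-20 µg protein) incubated 3 h at 22 °C in Tris-HCl pH 7.4 containing 100 mM NaCl, 10 mM MgCl2, 1 mM EDTA, 100 µM GDP and 0.05-0.1 nM [35S]GTP-γ-S, then filtered and counted. Nonspecific binding defined with 10 µM GTP-γ-S. Site isolation used CTAP, nor-BNI, NTI or TIPP. […] Three experiments pooled; logistic fit.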
# T1 sequence (P97266 whole entry): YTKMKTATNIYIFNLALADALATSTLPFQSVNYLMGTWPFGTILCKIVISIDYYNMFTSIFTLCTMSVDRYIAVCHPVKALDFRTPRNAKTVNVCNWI
# Chain of Kappa-type opioid receptor (P41144 whole entry): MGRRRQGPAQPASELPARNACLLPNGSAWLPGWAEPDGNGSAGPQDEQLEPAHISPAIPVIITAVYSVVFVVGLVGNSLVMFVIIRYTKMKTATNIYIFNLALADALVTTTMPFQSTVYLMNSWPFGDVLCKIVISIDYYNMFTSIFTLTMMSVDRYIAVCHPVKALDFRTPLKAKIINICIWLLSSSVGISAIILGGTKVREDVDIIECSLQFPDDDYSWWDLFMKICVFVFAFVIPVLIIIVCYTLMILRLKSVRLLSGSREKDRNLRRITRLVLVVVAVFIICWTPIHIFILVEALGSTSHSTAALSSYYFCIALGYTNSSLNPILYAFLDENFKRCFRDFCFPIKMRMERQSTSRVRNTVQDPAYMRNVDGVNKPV
Compound,IC50 [1],Ki [2],other results
"CN1CC[C@]23c4c5ccc(O)c4O[C@H]2c2ncc(-c4ccccc4)cc2C[C@@]3(O)C1C5 [19-methyl-6-phenyl-(2S,10R)-11-oxa-8,19-diazahexacyclo[10.9.1.01,10.02,18.04,9.016,22]docosa-4(9),5,7,12,14,16(22)-hexaene-2,13-diol]",920 nM,–,–
"Oc1ccc2c3c1O[C@H]1c4ncc(-c5ccc(Cl)cc5)cc4C[C@H]4C(C2)N(CC2CC2)CC[C@]314 [6-(4-chlorophenyl)-19-cyclopropylmethyl-(2R,10R)-11-oxa-8,19-diazahexacyclo[10.9.1.01,10.02,18.04,9.016,22]docosa-4(9),5,7,12,14,16(22)-hexaen-13-ol]",–,1.6 nM,–
"CN1CC[C@]23c4c5ccc(O)c4O[C@H]2c2ncc(-c4ccc(Cl)cc4)cc2C[C@H]3C1C5 [6-(4-chlorophenyl)-19-methyl-(2R,10R)-11-oxa-8,19-diazahexacyclo[10.9.1.01,10.02,18.04,9.016,22]docosa-4(9),5,7,12,14,16(22)-hexaen-13-ol]",–,11 nM,–
"Oc1ccc2c3c1OC1c4ncc(-c5ccc(Cl)cc5)cc4C[C@@]4(O)[C@@H](C2)N(CC2CC2)CC[C@]314 (stereo partly drawn) [5'-(Chlorophenyl)-17-(cyclopropylmethyl) -6,7-didehydro-3,14-dihydroxy-4,5alpha-epoxypyrido-[2',3':6,7]morphinan]",–,0.18 nM,–
"CN1CC[C@]23c4c5ccc(O)c4O[C@H]2c2ncc(-c4ccc(Cl)cc4)cc2C[C@@]3(O)C1C5 [6-(4-chlorophenyl)-19-methyl-(2S,10R)-11-oxa-8,19-diazahexacyclo[10.9.1.01,10.02,18.04,9.016,22]docosa-4(9),5,7,12,14,16(22)-hexaene-2,13-diol]",–,–,Ki [3]: 767 nM; Ki [4]: > 1000 nM
"CN1CC[C@]23c4c5ccc(O)c4O[C@H]2c2ncccc2C[C@H]3C1C5 [19-methyl-(2R,10R)-11-oxa-8,19-diazahexacyclo[10.9.1.01,10.02,18.04,9.016,22]docosa-4(9),5,7,12,14,16(22)-hexaen-13-ol]",–,595 nM,–
"CN1CC[C@]23c4c5ccc(O)c4O[C@H]2c2ncc(-c4ccc(Cl)cc4Cl)cc2C[C@H]3C1C5 [6-(2,4-dichlorophenyl)-19-methyl-(2R,10R)-11-oxa-8,19-diazahexacyclo[10.9.1.01,10.02,18.04,9.016,22]docosa-4(9),5,7,12,14,16(22)-hexaen-13-ol]",–,1.1 nM,–
"CN1CC[C@]23c4c5ccc(O)c4O[C@H]2c2ncc(-c4ccc(Br)cc4)cc2C[C@H]3C1C5 [6-(4-bromophenyl)-19-methyl-(2R,10R)-11-oxa-8,19-diazahexacyclo[10.9.1.01,10.02,18.04,9.016,22]docosa-4(9),5,7,12,14,16(22)-hexaen-13-ol]",55 nM,–,–
"CN1CC[C@]23c4c5ccc(O)c4O[C@H]2c2ncc(-c4ccc(Cl)c(Cl)c4)cc2C[C@H]3C1C5 [6-(3,4-dichlorophenyl)-19-methyl-(2R,10R)-11-oxa-8,19-diazahexacyclo[10.9.1.01,10.02,18.04,9.016,22]docosa-4(9),5,7,12,14,16(22)-hexaen-13-ol]",74 nM,–,–
"C[C@@H](NC(=O)[C@@H](N)Cc1ccc(O)cc1)C(=O)NCC(=O)N(C)[C@@H](Cc1ccccc1)C(=O)NCCO [[tyrosyl-3,5-3H(N)]-D-Ala2-Mephe4-glyol5-enkephalin]",–,–,EC50 [5]: 414 nM
